Measurements published in ChEMBL document CHEMBL5346918, “Design, synthesis and biological evaluation of Nucleosidic CD99 inhibitors that selectively reduce Ewing sarcoma viability” (Eur J Med Chem, 2023).
pIC50: −log10 of the molar value. Calls of active or inactive are those of the source. The calls are words filed in the database; no cut-off is given here.

What was measured:
[1] = tested on: TC-32; assay: Induction of apoptosis in human TC-32 cells assessed as increase in hypodiploid subG1 population at 0.1 to 0.4 uM incubated for 48 hrs by propidium iodide staining based flow cytometry; type: functional, cell-based; conditions: dose 0.1-0.4 µM
In short: (§1)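 Treatment same as the apoptosis blots (48 h; 0.1–0.4 μM or 10–40 μM). Adherent cells trypsinized and pooled with floating cells, then washed in PBS. Fixed in ice-cold 70% ethanol 1 h on ice, rehydrated, RNase A 100 μg/mL. Stained with propidium iodide at 50 μg/mL final for 1 h on ice. Sub-G1 fraction read by flow cytometry.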

[2] = tested on: U2OS; assay: Induction of apoptosis in human U2OS cells assessed as PARP cleavage at 0.1 to 0.4 uM incubated for 48 hrs by western blot analysis; type: functional, cell-based; conditions: dose 0.1-0.4 µM
In short: (§2)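 Cells treated 48 h with three concentrations per agent (0.1, 0.2 or 0.4 μM for one; 10, 20 or 40 μM for another). Total cell lysates immunoblotted for PARP and caspase 3 and their cleaved products. Actin used as loading control and for normalization. ECL signal imaged on PVDF, bands quantified by densitometry.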

[3] = tested on: U2OS; assay: Induction of apoptosis in human U2OS cells assessed as caspase-3 cleavage at 0.1 to 0.4 uM incubated for 48 hrs by western blot analysis; type: functional, cell-based; conditions: dose 0.1-0.4 µM; in short: as §2
[4] = tested on: U2OS; assay: Induction of apoptosis in human U2OS cells assessed as increase in hypodiploid subG1 population at 0.1 to 0.4 uM incubated for 48 hrs by propidium iodide staining based flow cytometry; type: functional, cell-based; conditions: dose 0.1-0.4 µM; in short: as §1
[5] = tested on: SAOS-2; assay: Cytotoxicity against human SAOS-2 cells assessed as reduction in cell viability incubated for 48 hrs by CellTiter-Blue reagent based […] assay; type: functional; conditions: SAOS-2, 48 h
In short: (§3)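 Cells seeded and grown to 60–80% confluency (usually 18–24 h), then treated 48 h with a range of concentrations prepared in each line's medium. CellTiter-Blue reagent added at the end of treatment and incubated 3–5 h at 37 °C, 5% CO₂. Fluorescence read at 560 nm excitation and 590 nm emission. IC50 from nonlinear regression, log(inhibitor) vs. normalized response.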

[6] = tested on: TC-32; assay: Induction of apoptosis in human TC-32 cells assessed as caspase-3 cleavage at 0.1 to 0.4 uM incubated for 48 hrs by western blot analysis; type: functional, cell-based; conditions: dose 0.1-0.4 µM; in short: as §2
[7] = tested on: TC-32; assay: Cytotoxicity against human TC-32 cells assessed as reduction in cell viability incubated for 48 hrs by CellTiter-Blue reagent based […] assay; type: functional; conditions: TC-32, 48 h; in short: as §3
[8] = tested on: TC-32; assay: Induction of apoptosis in human TC-32 cells assessed as PARP cleavage at 0.1 to 0.4 uM incubated for 48 hrs by western blot analysis; type: functional, cell-based; conditions: dose 0.1-0.4 µM; in short: as §2
[9] = tested on: U2OS; assay: Cytotoxicity against human U2OS cells assessed as reduction in cell viability incubated for 48 hrs by CellTiter-Blue reagent based […] assay; type: functional; in short: as §3
[10] = Cytotoxicity against human A4573 cells assessed as reduction in cell viability incubated for 48 hrs by CellTiter-Blue reagent based […] assay; type: functional; conditions: A4573, 48 h; in short: as §3
[11] = Cytotoxicity against human TC71 cells assessed as reduction in cell viability incubated for 48 hrs by CellTiter-Blue reagent based […] assay; type: functional; conditions: TC-71, 48 h; in short: as §3

## Nc1nc(Cl)nc2c1ncn2[C@@H]1O[C@H](CO)[C@@H](O)[C@@H]1F [CLOFARABINE]
[1]
  Activity: Active
[2]
  Activity: inactive
[3]
  Activity: inactive
[4]
  Activity: inactive
[5]
  pIC50: ≤ 4.30
[6]
  Activity: Active
[7]
  pIC50: 6.89
[8]
  Activity: Active
[9]
  pIC50: ≤ 4.30
[10]
  pIC50: 6.74
[11]
  pIC50: 7.05

## Nc1nc(Cl)nc2c1ncn2[C@H]1C[C@H](O)[C@@H](CO)O1 [CLADRIBINE]
[5]
  pIC50: ≤ 4.30
[7]
  pIC50: 5.53
[9]
  pIC50: ≤ 4.30
[10]
  pIC50: 5.83
[11]
  pIC50: 5.96

## CSC[C@H]1O[C@@H](n2cnc3c(N)nc(SC)nc32)[C@@H](F)[C@@H]1O
[5]
  pIC50: ≤ 4.30
[7]
  pIC50: ≤ 4.30
[9]
  pIC50: ≤ 4.30
[10]
  pIC50: ≤ 4.30
[11]
  pIC50: ≤ 4.30

## Nc1nc(-c2cccnc2)nc2c1ncn2[C@H]1C[C@H](O)[C@@H](CO)O1
[5]
  pIC50: 3.96
[7]
  pIC50: 4.28
[9]
  pIC50: 3.79
[10]
  pIC50: 4.26
[11]
  pIC50: 4.53

## Nc1ncnc2c1ncn2[C@@H]1O[C@H](CN2CCOCC2)[C@@H](O)[C@@H]1F
[5]
  pIC50: ≤ 4.30
[7]
  pIC50: ≤ 4.30
[9]
  pIC50: ≤ 4.30
[10]
  pIC50: ≤ 4.30
[11]
  pIC50: ≤ 4.30

## CS(=O)(=O)C[C@H]1O[C@@H](n2cnc3c(N)nc(Cl)nc32)[C@@H](F)[C@@H]1O
[5]
  pIC50: ≤ 4.30
[7]
  pIC50: ≤ 4.30
[9]
  pIC50: ≤ 4.30
[10]
  pIC50: ≤ 4.30
[11]
  pIC50: 4.50
